The source made the active and inactive calls. The calls are words filed in the database; no cut-off is given here.
How the values were obtained:
[1] = biological target: T1, Reduced folate transporter (Homo sapiens) (UniProt P41440); experiment: Inhibition of human RFC-mediated [3H]MTX uptake in chinese hamster PC43-10 cells at 10 uM after 2 mins relative to control; assay type: cell-based
T1 sequence (whole entry): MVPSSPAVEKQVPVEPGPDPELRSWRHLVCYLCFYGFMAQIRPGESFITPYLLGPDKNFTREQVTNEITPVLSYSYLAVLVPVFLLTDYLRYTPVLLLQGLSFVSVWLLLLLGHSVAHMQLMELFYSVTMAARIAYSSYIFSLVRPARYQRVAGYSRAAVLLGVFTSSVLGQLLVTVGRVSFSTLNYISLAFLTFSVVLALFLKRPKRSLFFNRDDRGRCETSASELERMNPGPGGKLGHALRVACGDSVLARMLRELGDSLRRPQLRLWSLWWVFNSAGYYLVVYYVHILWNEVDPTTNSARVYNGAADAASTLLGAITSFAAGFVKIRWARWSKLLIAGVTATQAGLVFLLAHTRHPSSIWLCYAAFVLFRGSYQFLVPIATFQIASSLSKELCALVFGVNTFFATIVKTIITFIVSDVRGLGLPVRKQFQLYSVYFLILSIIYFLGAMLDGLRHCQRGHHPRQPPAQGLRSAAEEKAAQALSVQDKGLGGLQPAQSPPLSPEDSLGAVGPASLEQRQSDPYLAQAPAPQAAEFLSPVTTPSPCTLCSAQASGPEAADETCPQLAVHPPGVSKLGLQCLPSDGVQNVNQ
Summary of the method: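 PC43-10 (hRFC) cells were suspended in Hank's balanced salts. […] Results were expressed per mg protein, and percent inhibition was taken versus control uptake.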

KB [2] = experiment: Antiproliferative activity against human KB cells expressing human RFC, FRalpha and PCFT assessed as reduction of viable cells after 96 hrs; assay type: functional, cell-based
[3] = biological target: Folate receptor beta (Homo sapiens) (UniProt P14207); experiment: Displacement of [3H]-folic acid from human FRbeta expressed in chinese hamster D4 cells after 15 mins; assay type: cell-based
IGROV-1 [4] = experiment: Antiproliferative activity against human IGROV1 cells expressing human RFC, FRalpha and PCFT assessed as reduction of viable cells after 96 hrs in the presence of 200 nM folic acid; assay type: functional, cell-based; settings: IGROV-1, 96 h
Summary of the method: (§1)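 Same 96 h CellTiter-blue proliferation set-up in folate-free RPMI/10% dFBS with 2 nM leucovorin. Run in parallel incubations that included 200 nM folic acid alongside the antifolate, to establish FR-dependent uptake.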

[5] = Antiproliferative activity against chinese hamster PC43-10 expressing human RFC assessed as reduction of viable cells after 96 hrs; assay type: functional; settings: Cricetulus griseus, PC43-10, 96 h
KB [6] = experiment: Antiproliferative activity against human KB cells expressing human RFC, FRalpha and PCFT assessed as reduction of viable cells after 96 hrs in the presence of 200 nM folic acid; assay type: functional, cell-based; summary of the method: as §1
[7] = Antiproliferative activity against chinese hamster D4 cells expressing human FRbeta assessed as reduction of viable cells after 96 hrs; assay type: functional, cell-based; settings: Cricetulus griseus, D4, 96 h
[8] = Antiproliferative activity against chinese hamster RT16 cells expressing human FRalpha assessed as reduction of viable cells after 96 hrs; assay type: functional, cell-based; settings: Cricetulus griseus, RT16, 96 h
[9] = Antiproliferative activity against chinese hamster RT16 cells expressing human FRalpha assessed as reduction of viable cells after 96 hrs in the presence of 200 nM folic acid; assay type: functional, cell-based; settings: Cricetulus griseus, RT16, 96 h; summary of the method: as §1
[10] = Antiproliferative activity against chinese hamster D4 cells expressing human FRbeta assessed as reduction of viable cells after 96 hrs in the presence of 200 nM folic acid; assay type: functional, cell-based; settings: Cricetulus griseus, D4, 96 h; summary of the method: as §1
R2 [11] = experiment: Antiproliferative activity against chinese hamster R2 cells expressing human PCFT assessed as reduction of viable cells after 96 hrs; assay type: functional, cell-based; settings: Cricetulus griseus, R2, 96 h
[12] = Antiproliferative activity against chinese hamster R2(VC) cells assessed as reduction of viable cells after 96 hrs; settings: Cricetulus griseus
R2 [13] = experiment: Antiproliferative activity against chinese hamster R2 cells assessed as reduction of viable cells after 96 hrs; settings: Cricetulus griseus, R2, 96 h
[14] = biological target: Folate receptor alpha (Homo sapiens) (UniProt P15328); experiment: Displacement of [3H]-folic acid from human FRaplha expressed in chinese hamster RT16 cells after 15 mins; assay type: cell-based
IGROV-1 [15] = experiment: Antiproliferative activity against human IGROV1 cells expressing human RFC, FRalpha and PCFT assessed as reduction of viable cells after 96 hrs; assay type: functional, cell-based; settings: IGROV-1, 96 h
R2 [16] = experiment: Inhibition of GARFTase in chinese hamster R2 cells expressing human PCFT assessed as incorporation of [14C]glycine into [14C]formyl GAR in the presence of 4 uM azaserine; assay type: cell-based; settings: Cricetulus griseus
R2 [17] = experiment: Decrease in intracellular ATP concentration in chinese hamster R2 cells expressing human PCFT at 1 uM after 24 hrs by HPLC relative to control at pH 6.8; assay type: functional, Cricetulus griseus; set-up: scale not given: the % may be the effect or the level left
Summary of the method: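 R2/hPCFT4 CHO cells seeded in folate-free RPMI 1640 with 10% dialysed FBS and 25 nM leucovorin (pH 7.2). After 24 h, switched to the same medium buffered to pH 6.8 with 25 mM PIPES/25 mM HEPES. Drug at 1 µM, or vehicle (0.5% DMSO or H2O), for 24 h. Nucleotides extracted; ATP quantified by HPLC against vehicle control.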

R2 [18] = experiment: Antiproliferative activity against chinese hamster R2 cells expressing human PCFT assessed as growth inhibition in the presence of 10 uM thymidine and 320 uM AICA; assay type: functional, cell-based; settings: Cricetulus griseus
Summary of the method: (§2)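 R2/hPCFT4 cells were grown in folate-free RPMI with 25 nM leucovorin and 10% dFBS and exposed to antifolate for up to 96 h. Rescue co-incubations used thymidine (10 µM), adenosine (60 µM) and AICA (320 µM), alone or combined. Viability was read by CellTiter-blue.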

R2 [19] = experiment: Antiproliferative activity against chinese hamster R2 cells expressing human PCFT assessed as growth inhibition in the presence of 60 uM adenosine; assay type: functional, cell-based; settings: Cricetulus griseus; summary of the method: as §2
R2 [20] = experiment: Antiproliferative activity against chinese hamster R2 cells expressing human PCFT assessed as growth inhibition in the presence of 60 uM adenosine and 10 uM thymidine; assay type: functional, cell-based; settings: Cricetulus griseus; summary of the method: as §2
R2 [21] = experiment: Antiproliferative activity against chinese hamster R2 cells expressing human PCFT assessed as growth inhibition at <50 nM in the presence of 10 uM thymidine; assay type: functional, cell-based; settings: Cricetulus griseus; summary of the method: as §2
[22] = biological target: T2, Proton-coupled folate transporter (Homo sapiens) (UniProt Q96NT5); experiment: Inhibition of human PCFT-mediated [3H]MTX uptake ectopically expressed in chinese hamster R2 cells at 10 uM at pH 5.5 to 7.2; assay type: cell-based
T2 sequence (whole entry): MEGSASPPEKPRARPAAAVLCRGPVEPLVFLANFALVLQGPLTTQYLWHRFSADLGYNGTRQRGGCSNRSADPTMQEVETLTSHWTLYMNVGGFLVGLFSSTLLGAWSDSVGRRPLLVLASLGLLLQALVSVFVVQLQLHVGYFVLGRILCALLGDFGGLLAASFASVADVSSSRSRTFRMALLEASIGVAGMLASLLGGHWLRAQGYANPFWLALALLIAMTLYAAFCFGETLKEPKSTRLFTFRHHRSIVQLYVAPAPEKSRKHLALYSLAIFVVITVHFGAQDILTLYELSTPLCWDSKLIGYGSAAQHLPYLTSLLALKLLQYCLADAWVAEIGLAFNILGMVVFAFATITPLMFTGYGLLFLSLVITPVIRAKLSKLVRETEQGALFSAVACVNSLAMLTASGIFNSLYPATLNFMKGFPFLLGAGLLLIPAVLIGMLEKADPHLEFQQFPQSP

[23] = biological target: T2, Proton-coupled folate transporter (Homo sapiens); experiment: Inhibition of human PCFT-mediated [3H]MTX uptake expressed in chinese hamster R2 cells at pH 5.5 by dixon plot analysis relative to PMX; assay type: cell-based; settings: concentration not given here
[24] = biological target: T2, Proton-coupled folate transporter (Homo sapiens); experiment: Induction of current in human PCFT expressed in xenopus oocyte at 5 uM at holding potential -90 mV by voltage clamp assay
IGROV-1 [25] = experiment: Antitumor activity against human IGROV1 cells expressing human RFC, FRalpha and PCFT xenografted in SCID mouse assessed as log cell kill at 180 mg/kg, iv administered on days 3, 7, 11, 15, and 19 postimplantation; assay type: functional
Summary of the method: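 Female ICR SCID mice, 10 weeks old, on a folate-deficient diet from 24 days before implant. Bilateral subcutaneous IGROV1 tumour fragments (30–60 mg, by trocar); mice pooled, then randomised. IV dosing on days 3, 7, 11, 15 and 19. Mice weighed daily; tumours measured by caliper 2–3 times weekly; mice sacrificed at 1500 mg tumour burden. Weight-loss nadir and recovery recorded.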

[26] = biological target: T2, Proton-coupled folate transporter (Homo sapiens); experiment: Inhibition of human PCFT-mediated [3H]MTX uptake expressed in chinese hamster R2 cells at pH 6.8 […] relative to PMX; assay type: cell-based; settings: concentration not given here

Folate receptor beta (Homo sapiens), sequence (P14207 17-230 limits assumed): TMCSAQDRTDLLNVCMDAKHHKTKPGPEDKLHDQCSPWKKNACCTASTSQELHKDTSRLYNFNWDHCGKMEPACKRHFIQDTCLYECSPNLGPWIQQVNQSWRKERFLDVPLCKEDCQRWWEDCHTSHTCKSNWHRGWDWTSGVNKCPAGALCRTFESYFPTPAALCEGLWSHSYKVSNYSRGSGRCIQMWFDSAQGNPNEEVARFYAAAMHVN
Folate receptor alpha (Homo sapiens), sequence (P15328 25-234 limits assumed): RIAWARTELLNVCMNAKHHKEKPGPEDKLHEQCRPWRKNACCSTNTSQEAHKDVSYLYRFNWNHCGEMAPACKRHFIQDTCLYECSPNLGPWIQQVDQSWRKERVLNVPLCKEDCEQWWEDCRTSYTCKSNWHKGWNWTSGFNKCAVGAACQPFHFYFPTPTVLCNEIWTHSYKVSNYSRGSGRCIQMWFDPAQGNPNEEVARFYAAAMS

Row | Compound | inhibition [1] | IC50 (IGROV-1 [4]) [µM] | IC50 [5] [µM] | IC50 (KB [6]) [µM] | IC50 [9] [µM] | IC50 (R2 [11]) [µM] | IC50 [12] [µM] | IC50 (R2 [13]) [µM] | Activity (R2 [17]) [%] | further results
1 | Nc1nc(=O)c2c([nH]1)NCC(CNc1ccc(C(=O)N[C@@H](CCC(=O)O)C(=O)O)cc1)N2C=O (mixture of isomers) | Active | – | – | – | – | – | – | – | – | –
2 | Nc1nc2[nH]c(CCc3ccc(C(=O)N[C@@H](CCC(=O)O)C(=O)O)s3)cc2c(=O)[nH]1 | Active | > 1 | > 1 | > 1 | > 1 | 0.135 | > 1 | > 1 | – | IC50 (KB [2]): 0.00322 µM; inhibition [3]: inactive; IC50 [7]: 0.00658 µM; IC50 [8]: 0.0389 µM; IC50 [10]: > 1 µM; inhibition [14]: inactive; IC50 (IGROV-1 [15]): 0.123 µM
3 | Nc1nc2c(c(=O)[nH]1)C[C@@H](CCc1ccc(C(=O)N[C@@H](CCC(=O)O)C(=O)O)cc1)CN2 [LOMETREXOL] | Active | – | – | – | > 0.188 | 0.038 | > 1 | – | 76 | inhibition (R2 [16]): Active
4 | Nc1nc2[nH]cc(CCc3ccc(C(=O)N[C@@H](CCC(=O)O)C(=O)O)cc3)c2c(=O)[nH]1 [PEMETREXED] | Active | – | – | – | – | – | – | – | 17 | inhibition (R2 [16]): Active; Activity (R2 [18]): Active; Activity (R2 [19]): Active; Activity (R2 [20]): inactive; Activity (R2 [21]): inactive
5 | Nc1nc(N)c2nc(CNc3ccc(C(=O)N[C@@H](CCCNC(=O)c4ccccc4C(=O)O)C(=O)O)cc3)cnc2n1 [TALOTREXIN] | Active | – | – | – | – | > 1 | > 1 | > 1 | – | inhibition [22]: inactive
6 | Nc1nc2[nH]c(Cc3ccc(C(=O)N[C@@H](CCC(=O)O)C(=O)O)s3)cc2c(=O)[nH]1 | – | > 1 | > 1 | > 1 | > 1 | 0.291 | > 1 | > 1 | – | IC50 (KB [2]): 0.0419 µM; IC50 [8]: 0.122 µM; IC50 (IGROV-1 [15]): > 1 µM
7 | CN(Cc1cnc2nc(N)nc(N)c2n1)c1ccc(C(=O)N[C@@H](CCC(=O)O)C(=O)O)cc1 [METHOTREXATE] | – | – | – | – | – | – | > 1 | – | – | –
8 | Cc1nc(=O)c2cc(CN(C)c3ccc(C(=O)N[C@@H](CCC(=O)O)C(=O)O)s3)ccc2[nH]1 [RALTITREXED] | Active | – | – | – | – | – | – | – | – | –
9 | Nc1nc2[nH]c(CCCCc3ccc(C(=O)N[C@@H](CCC(=O)O)C(=O)O)s3)cc2c(=O)[nH]1 | Active | > 1 | > 1 | > 1 | > 1 | – | > 1 | > 1 | 90 | inhibition [23]: 35%; inhibition [22]: Active; Activity [24]: Active; IC50 [10]: > 1 µM; LCK (IGROV-1 [25]): 2.3; inhibition [26]: 18%

— ChEMBL document CHEMBL1833876 (J Med Chem, 2011)
